The source of these data is ChEMBL document CHEMBL1124050, “2,4-Diamino-6,7-dimethoxyquinazolines. 4. 2-[4-(substituted oxyethoxy) piperidino] derivatives as alpha 1-adrenoceptor antagonists and antihypertensive agents” (J Med Chem, 1988).

The source made the active and inactive calls. No cut-off for these calls is given here.

Assay [1] relates to Rattus norvegicus. Put plainly: Antihypertensive activity in spontaneously hypertensive rats (SHR) at 5 mg/kg dose (po) after 1 h. Format: functional. The procedure, abridged:
(§1)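 Spontaneously hypertensive rats given 5 mg/kg orally; blood pressure measured, with percentage reduction determined at 1 and 6 h after dosing.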

The test system of assay [2] is Rattus norvegicus. Description: Antihypertensive activity in spontaneously hypertensive rats (SHR) at 5 mg/kg dose (po) after 6 h. Format: functional. The method in brief:
as §1

The target in assay [3] is T1, Adrenergic receptor alpha-1 (Rattus norvegicus, UniProt P15823+P23944+P43140).
T1 sequence (P15823 whole entry): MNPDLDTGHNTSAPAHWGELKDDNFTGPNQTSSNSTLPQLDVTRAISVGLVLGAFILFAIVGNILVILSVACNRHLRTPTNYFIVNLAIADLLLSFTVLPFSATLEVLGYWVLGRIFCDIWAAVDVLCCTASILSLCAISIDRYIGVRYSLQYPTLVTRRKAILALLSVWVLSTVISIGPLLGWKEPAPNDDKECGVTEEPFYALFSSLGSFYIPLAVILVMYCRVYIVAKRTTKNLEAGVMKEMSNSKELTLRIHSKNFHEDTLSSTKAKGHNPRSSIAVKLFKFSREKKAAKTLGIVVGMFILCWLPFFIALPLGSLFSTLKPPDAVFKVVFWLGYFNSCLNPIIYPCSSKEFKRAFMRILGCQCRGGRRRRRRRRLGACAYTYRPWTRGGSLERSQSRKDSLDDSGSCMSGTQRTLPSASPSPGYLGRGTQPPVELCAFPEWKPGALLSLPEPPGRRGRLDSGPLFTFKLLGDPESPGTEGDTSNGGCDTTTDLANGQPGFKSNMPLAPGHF
T1 sequence (P23944 whole entry): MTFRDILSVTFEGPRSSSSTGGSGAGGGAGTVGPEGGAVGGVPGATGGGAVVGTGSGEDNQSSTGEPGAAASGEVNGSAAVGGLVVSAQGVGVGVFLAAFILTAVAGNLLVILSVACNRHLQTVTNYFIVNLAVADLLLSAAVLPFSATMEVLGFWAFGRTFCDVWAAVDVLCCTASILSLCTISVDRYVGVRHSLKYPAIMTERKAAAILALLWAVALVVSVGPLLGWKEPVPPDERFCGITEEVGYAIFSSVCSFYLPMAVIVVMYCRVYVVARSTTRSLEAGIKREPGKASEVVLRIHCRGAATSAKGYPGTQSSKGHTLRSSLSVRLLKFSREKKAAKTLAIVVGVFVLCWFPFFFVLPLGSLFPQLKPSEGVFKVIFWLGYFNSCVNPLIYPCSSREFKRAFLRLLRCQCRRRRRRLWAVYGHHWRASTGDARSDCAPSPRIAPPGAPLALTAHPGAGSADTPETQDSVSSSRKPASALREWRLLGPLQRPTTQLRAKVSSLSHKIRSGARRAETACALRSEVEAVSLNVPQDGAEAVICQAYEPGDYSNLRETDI
T1 sequence (P43140 whole entry): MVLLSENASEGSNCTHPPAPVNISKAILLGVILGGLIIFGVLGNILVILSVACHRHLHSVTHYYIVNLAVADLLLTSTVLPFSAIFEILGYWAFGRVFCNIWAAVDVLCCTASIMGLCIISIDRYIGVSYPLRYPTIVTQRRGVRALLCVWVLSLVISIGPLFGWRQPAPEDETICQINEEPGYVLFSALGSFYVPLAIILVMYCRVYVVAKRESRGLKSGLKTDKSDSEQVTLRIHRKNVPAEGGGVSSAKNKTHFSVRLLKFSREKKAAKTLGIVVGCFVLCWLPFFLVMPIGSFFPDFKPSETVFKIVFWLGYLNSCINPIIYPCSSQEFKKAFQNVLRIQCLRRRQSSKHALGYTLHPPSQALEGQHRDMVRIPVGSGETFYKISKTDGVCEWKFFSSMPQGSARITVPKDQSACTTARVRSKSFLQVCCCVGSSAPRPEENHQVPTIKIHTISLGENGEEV
Put plainly: Binding affinity for alpha-1 adrenergic receptor by displacement of [3H]-prazosin from rat brain homogenate preparation. It counts as tissue-based. In general terms: In a radioligand displacement assay an active substance lowers the binding of a labelled ligand.

The species named for assay [4] is Oryctolagus cuniculus. Description: Concentration producing a 40% reduction in contractile response in rabbit pulmonary artery (Functional alpha-antagonist activity); EC40-post.
In assay [5] the target is T2, Adrenergic receptor alpha-2 (Rattus norvegicus) (UniProt P22086+P19328+P22909). Description: Binding affinity for alpha-2 adrenergic receptor by displacement of [3H]clonidine at 10e-6 M from rat brain homogenate preparation. Format: tissue-based. The method in brief: (§2)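 Rat brain homogenate; percentage displacement of [3H]clonidine by test agent at 10⁻⁶ M; NA denotes under 50%. Mean ± SEM of at least three separate experiments, each in triplicate.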

The species named for assay [6] is Oryctolagus cuniculus. Description: Concentration producing a 40% increase in [3H]- overflow in rabbit pulmonary artery (Functional alpha-antagonist activity); EC40-pre NA=indicates no activity at 10e-5 M.
For assay [7], the species on record is Oryctolagus cuniculus. Put plainly: Concentration producing a 40% increase in [3H]- overflow in rabbit pulmonary artery (Functional alpha-antagonist activity)d; NA= indicates no activity at 10e-5 M.
The species entered for assay [8] is Oryctolagus cuniculus. Put plainly: Concentration producing a 40% reduction in contractile response in rabbit pulmonary artery (Functional alpha-antagonist activity).
For assay [9], the target named is T2, Adrenergic receptor alpha-2 (Rattus norvegicus). Put plainly: Binding affinity for alpha-2 adrenergic receptor by displacement of [3H]clonidine at 10e-6 M from rat brain homogenate preparation; indicates less than 50%. Format: tissue-based. The method in brief:
as §2

The species entered for assay [10] is Oryctolagus cuniculus. Description: Concentration producing a 40% increase in [3H]- overflow in rabbit pulmonary artery (Functional alpha-antagonist activity).
The target in assay [11] is T2, Adrenergic receptor alpha-2 (Rattus norvegicus). Put plainly: Binding affinity for alpha-2 adrenergic receptor by displacement of [3H]clonidine at 10e-6 M from rat brain homogenate preparation; NA=indicates less than 50%. Format: tissue-based. The method in brief:
as §2

The species named for assay [12] is Oryctolagus cuniculus. Description: Concentration producing a 40% increase in [3H]- overflow in rabbit pulmonary artery (Functional alpha-antagonist activity);EC40-pre, NA=indicates no activity at 10e-5 M.

`CCOCCOC1CCN(c2nc(N)c3cc(OC)c(OC)cc3n2)CC1`: the Reduction turned out to be 22% in the assay with Rattus norvegicus [1] and 20% with Rattus norvegicus [2]. For the same compound, the Ki in assay [3] turned out to be 1.81 nM. Also, the EC40 in the assay filed under Oryctolagus cuniculus [4] turned out to be 38 nM. The same compound displayed a Displacement in [5] of 65.3%. Further, in the assay listed under Oryctolagus cuniculus [6], the EC40 result is “inactive”.

`CCOC(C)COC1CCN(c2nc(N)c3cc(OC)c(OC)cc3n2)CC1` (stereo unspecified): the Reduction is on record as 43% with Rattus norvegicus [1] and 20% with Rattus norvegicus [2]. The compound also came in with a Ki in [3] of 0.99 nM. Further, the Displacement in assay [5] was 74.3%.

Regarding `CCCCOCCOC1CCN(c2nc(N)c3cc(OC)c(OC)cc3n2)CC1`, the Reduction in the assay with Rattus norvegicus [1] turned out to be 27%; in the assay with Rattus norvegicus [2] it was 20%. Further, the Ki in assay [3] is reported as 1.03 nM. This compound displayed a Displacement in [5] of 76%.

As to `COc1cc2nc(N3CCC(OCC(C)(O)c4ccccc4)CC3)nc(N)c2cc1OC` (stereo unspecified), the Reduction with Rattus norvegicus [1] stood at 23%; in the assay with Rattus norvegicus [2] it was 20%. The Ki in assay [3] is 0.62 nM. This compound also returned a Displacement in [5] of 97%.

With `CCOC(C)(COC1CCN(c2nc(N)c3cc(OC)c(OC)cc3n2)CC1)c1ccccc1` (stereo unspecified), in the assay listed under Oryctolagus cuniculus [7], the EC40 result is “inactive”. Moreover, the Reduction with Rattus norvegicus [1] is on record as 20%; in the assay on Rattus norvegicus [2], 13%. Further, in assay [3], the Ki stood at 0.15 nM. In the assay filed under Oryctolagus cuniculus [8], this compound returned an EC40 of 15 nM. In assay [5], this compound came in with a Displacement of 97.5%.

Turning to `CCOCC(OC1CCN(c2nc(N)c3cc(OC)c(OC)cc3n2)CC1)c1ccccc1` (stereo unspecified), the Reduction in the assay with Rattus norvegicus [1] is recorded as 24%; in the assay with Rattus norvegicus [2], 19%. For the same compound, the Ki in [3] is 10 nM. Besides, the Displacement in [9] was under 50%.

For the compound `COc1cc2nc(N3CCC(OCC(C)O)CC3)nc(N)c2cc1OC` (stereo unspecified), the Reduction stood at 30% with Rattus norvegicus [1] and 19% in the assay on Rattus norvegicus [2]. The compound further showed an inhibition constant Ki in [3] of 3.52 nM. Besides, the Displacement in [5] amounted to 55%.

On to `COCCOC1CCN(c2nc(N)c3cc(OC)c(OC)cc3n2)CC1`, for which the Reduction is on record as 57% in the assay with Rattus norvegicus [1] and 28% with Rattus norvegicus [2]. In addition, the inhibitory constant (Ki) in assay [3] amounted to 2.12 nM. This compound also displayed a Displacement in assay [5] of 53%.

On to `COc1cc2nc(N3CCC(OCC(O)c4ccccc4)CC3)nc(N)c2cc1OC` (stereo unspecified), for which the Reduction with Rattus norvegicus [1] is on record as 26%; in the assay on Rattus norvegicus [2] it was 16%. The compound further returned an inhibitory constant (Ki) in assay [3] of 0.15 nM. This compound displayed a Displacement in [5] of 91%.

Regarding `COc1cc2nc(N3CCN(C(=O)c4ccco4)CC3)nc(N)c2cc1OC` [PRAZOSIN], the Reduction in the assay on Rattus norvegicus [1] is reported as 33%; in the assay with Rattus norvegicus [2], 29%. In addition, the EC40 in the assay listed under Oryctolagus cuniculus [8] turned out to be 4.5 nM; in the assay filed under Oryctolagus cuniculus [10], 1300 nM.

For the compound `COc1cc2nc(N3CCC(OCCO)CC3)nc(N)c2cc1OC`, the Reduction came out at 8% in the assay with Rattus norvegicus [1] and 10% in the assay on Rattus norvegicus [2]. Further, the Displacement in assay [11] is under 50%. This compound also registered an inhibition constant (Ki) in assay [3] of 2.2 nM.

Consider `COc1cc2nc(N3CCC(OCC(C)(C)OC)CC3)nc(N)c2cc1OC`, for which the results for the Reduction with Rattus norvegicus [1] and in the assay with Rattus norvegicus [2] were 20% and 9%, respectively. In addition, the Ki in [3] turned out to be 1.14 nM. In [5], this compound showed a Displacement of 75.7%.

`COc1cc2nc(N3CCC(OCCOc4ccccc4)CC3)nc(N)c2cc1OC`: the figures for the Reduction in the assay on Rattus norvegicus [1] and in the assay with Rattus norvegicus [2] were 26% and 18%, respectively. Further, in assay [3], the inhibition constant (Ki) is reported as 0.48 nM. This compound returned an EC40 in the assay filed under Oryctolagus cuniculus [4] of 44 nM. The EC40 entry in the assay filed under Oryctolagus cuniculus [12] was “inactive”. For the same compound, the Displacement in assay [5] turned out to be 79.3%.

Take `CCOC(COC1CCN(c2nc(N)c3cc(OC)c(OC)cc3n2)CC1)c1ccccc1` (stereo unspecified): the figures for the Reduction in the assay with Rattus norvegicus [1] and with Rattus norvegicus [2] were 16% and 12%, respectively. This compound gave a Ki in assay [3] of 0.52 nM. Further, the Displacement in [5] was found to be 84.5%.

In the case of `COc1cc2nc(N3CCC(OCC(C)(C)O)CC3)nc(N)c2cc1OC`, the Reduction in the assay with Rattus norvegicus [1] is 40%; in the assay on Rattus norvegicus [2] it was 22%. The compound further came in with a Ki in assay [3] of 1.28 nM. In addition, the Displacement in [5] came to 61.7%.

`COc1cc2nc(N3CCC(OCCOC4CCCC4)CC3)nc(N)c2cc1OC`: the results for the Reduction in the assay with Rattus norvegicus [1] and in the assay with Rattus norvegicus [2] were 20% and 11%, respectively.

Take `COc1cc2nc(N3CCC(OCCOC(C)C)CC3)nc(N)c2cc1OC`: the Reduction was found to be 26% with Rattus norvegicus [1] and 15% in the assay with Rattus norvegicus [2]. This compound showed a Ki in [3] of 0.67 nM. This compound came in with a Displacement in assay [5] of 73.4%.

With `COc1cc2nc(N3CCC(OCC(C)OC)CC3)nc(N)c2cc1OC` (stereo unspecified), the figures for the Reduction in the assay with Rattus norvegicus [1] and in the assay on Rattus norvegicus [2] were 34% and 16%, respectively. For the same compound, the inhibition constant Ki in assay [3] is on record as 1.41 nM. In assay [5], this compound registered a Displacement of 68.7%.

What is called Ki is the equilibrium dissociation constant of an inhibitor or competing ligand from its target. Lower therefore signals tighter binding.
